Reference: ChEMBL document CHEMBL6134795, “Mannich reaction mediated derivatization of chromones and their biological evaluations as putative multipotent ligands for the treatment of Alzheimer's disease” (RSC Med Chem, 2024)

What was measured:
[1] = molecular target: T1, Amine oxidase [flavin-containing] B (Homo sapiens, UniProt P27338); assay: Inhibition of recombinant MAO-B (unknown origin) at 20 uM preincubated for 30 mins followed substrate addition by Amplex Red reagent based fluorescence analysis relative to control
T1 sequence (P27338 whole entry): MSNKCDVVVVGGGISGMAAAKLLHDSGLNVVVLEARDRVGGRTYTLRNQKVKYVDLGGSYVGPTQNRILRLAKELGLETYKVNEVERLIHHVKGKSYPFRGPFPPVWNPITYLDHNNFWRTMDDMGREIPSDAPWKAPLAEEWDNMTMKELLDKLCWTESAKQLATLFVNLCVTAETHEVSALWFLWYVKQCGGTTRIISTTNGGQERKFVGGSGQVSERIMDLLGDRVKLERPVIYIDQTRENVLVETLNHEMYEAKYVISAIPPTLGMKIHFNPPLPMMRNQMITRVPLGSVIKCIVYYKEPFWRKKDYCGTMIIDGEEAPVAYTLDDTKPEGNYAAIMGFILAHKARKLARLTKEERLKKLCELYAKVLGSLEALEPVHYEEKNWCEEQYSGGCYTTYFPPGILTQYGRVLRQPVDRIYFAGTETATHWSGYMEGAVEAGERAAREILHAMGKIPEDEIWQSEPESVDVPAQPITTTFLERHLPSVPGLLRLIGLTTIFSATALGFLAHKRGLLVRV
Summary of the method: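 Recombinant MAO enzyme preincubated with compound 30 min at 37 °C; substrate, HRP and Amplex Red working solution then added; H2O2 formation read at 37 °C by fluorescence, ex 545/em 590 nm. Screening at 20 μM as % inhibition versus control; IC50 only for compounds above 50% inhibition at 20 μM; triplicate (n = 3).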

[2] = molecular target: Amyloid-beta precursor protein (Homo sapiens) (UniProt P05067); assay: Inhibition of self-induced amyloid beta (1 to 42 residues) (unknown origin) aggregation at 20 uM incubated at 48 hrs by fluorimetry-based thioflavin T assay
Chain of Amyloid-beta precursor protein (Homo sapiens) (P05067 whole entry, the tested form may be a part): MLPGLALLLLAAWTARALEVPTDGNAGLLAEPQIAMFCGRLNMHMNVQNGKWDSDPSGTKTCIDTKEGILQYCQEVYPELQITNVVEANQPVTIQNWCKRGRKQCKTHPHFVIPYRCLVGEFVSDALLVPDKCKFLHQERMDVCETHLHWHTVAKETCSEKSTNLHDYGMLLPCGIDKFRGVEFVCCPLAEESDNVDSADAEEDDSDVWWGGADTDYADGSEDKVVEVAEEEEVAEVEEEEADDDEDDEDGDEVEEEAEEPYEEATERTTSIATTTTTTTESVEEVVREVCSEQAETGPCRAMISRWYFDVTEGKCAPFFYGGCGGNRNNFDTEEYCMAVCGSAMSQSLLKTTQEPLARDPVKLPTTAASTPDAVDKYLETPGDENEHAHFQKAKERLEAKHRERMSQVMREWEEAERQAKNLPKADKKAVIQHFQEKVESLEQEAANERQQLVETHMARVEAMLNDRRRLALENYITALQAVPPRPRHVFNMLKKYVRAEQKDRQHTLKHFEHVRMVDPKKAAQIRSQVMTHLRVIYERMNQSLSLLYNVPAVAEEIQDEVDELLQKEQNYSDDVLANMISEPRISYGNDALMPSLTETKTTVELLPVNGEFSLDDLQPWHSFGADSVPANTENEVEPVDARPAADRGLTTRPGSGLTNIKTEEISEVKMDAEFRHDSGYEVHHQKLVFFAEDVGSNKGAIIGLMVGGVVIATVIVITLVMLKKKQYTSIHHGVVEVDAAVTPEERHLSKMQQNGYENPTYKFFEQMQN
Summary of the method: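 Aβ1-42 pretreated with HFIP (1 mg mL−1) and dried, then incubated with compound (20 μM) at 37 °C for 24 h; an aliquot transferred and incubated further to 48 h. Glycine–NaOH buffer pH 8.0 with 5 μM ThT added; fluorescence read at 440–485 nm. % inhibition calculated against the Aβ-only control taken as 0%.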

[3] = molecular target: T1, Amine oxidase [flavin-containing] B; assay: Inhibition of recombinant MAO-B (unknown origin) preincubated for 30 mins followed substrate addition by Amplex Red reagent based fluorescence analysis
Acetylcholinesterase [4] = molecular target: T2, Acetylcholinesterase (Homo sapiens, UniProt P22303); assay: Reversible inhibition of AChE (unknown origin) assessed as residual activity at 10 times IC50 incubated for 30 mins by dilution method relative to control
T2 sequence (P22303 whole entry): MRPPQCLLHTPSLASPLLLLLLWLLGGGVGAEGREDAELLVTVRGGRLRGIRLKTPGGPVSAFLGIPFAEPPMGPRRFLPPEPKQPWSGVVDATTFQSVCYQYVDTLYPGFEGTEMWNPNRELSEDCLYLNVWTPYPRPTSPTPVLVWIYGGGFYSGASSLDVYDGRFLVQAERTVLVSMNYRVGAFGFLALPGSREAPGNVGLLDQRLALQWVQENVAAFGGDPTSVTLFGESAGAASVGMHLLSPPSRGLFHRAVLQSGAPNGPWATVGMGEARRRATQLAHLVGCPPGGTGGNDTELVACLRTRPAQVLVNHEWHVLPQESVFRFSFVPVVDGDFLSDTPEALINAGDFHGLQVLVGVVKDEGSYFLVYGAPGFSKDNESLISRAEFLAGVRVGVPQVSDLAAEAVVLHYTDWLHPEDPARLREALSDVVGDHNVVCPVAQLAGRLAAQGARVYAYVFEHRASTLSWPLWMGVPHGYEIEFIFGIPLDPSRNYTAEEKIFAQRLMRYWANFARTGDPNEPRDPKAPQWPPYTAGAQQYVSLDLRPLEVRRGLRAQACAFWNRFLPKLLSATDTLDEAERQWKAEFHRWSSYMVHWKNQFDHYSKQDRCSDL
Summary of the method: (§1)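 Samples then diluted 100-fold with substrate, giving final inhibitor levels of 0.1× and 1× IC50. Recovered activity measured relative to control; triplicate.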

Acetylcholinesterase [5] = molecular target: T2, Acetylcholinesterase; assay: Reversible inhibition of AChE (unknown origin) assessed as residual activity at 0.1 times IC50 incubated for 30 mins by dilution method relative to control; summary of the method: as §1
[6] = molecular target: T1, Amine oxidase [flavin-containing] B; assay: Reversible inhibition of MAO-B (unknown origin) assessed as residual activity at 10 times IC50 incubated for 30 mins by dilution method relative to control; conditions: 0.5 h
[7] = molecular target: T1, Amine oxidase [flavin-containing] B; assay: Reversible inhibition of MAO-B (unknown origin) assessed as residual activity at 1 times IC50 incubated for 30 mins by dilution method relative to control; conditions: 0.5 h
SH-SY5Y [8] = assay: Cytotoxicity against human SH-SY5Y cells assessed as cell viability at 1 uM by MTT assay relative to control; type: functional; conditions: read-out: Activity
Summary of the method: (§2)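 SH-SY5Y cells (DMEM/F-12 with 10% FBS, 1% horse serum, 1% penicillin) preincubated 24 h with compound at 1, 5 or 25 μM; MTT converted to formazan, solubilised in DMSO, absorbance read at 595 nm; viability expressed as percentage of untreated control.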

SH-SY5Y [9] = assay: Cytotoxicity against human SH-SY5Y cells assessed as cell viability at 5 uM by MTT assay relative to control; type: functional; conditions: read-out: Activity; summary of the method: as §2
SH-SY5Y [10] = assay: Cytotoxicity against human SH-SY5Y cells assessed as cell viability at 25 uM by MTT assay relative to control; type: functional; conditions: read-out: Activity; summary of the method: as §2
SH-SY5Y [11] = assay: Cytotoxicity against human SH-SY5Y cells assessed as reduction in cell viability at 1 to 25 uM by MTT assay; type: functional, cell-based; conditions: dose 1-25 µM; summary of the method: as §2
SH-SY5Y [12] = assay: Inhibition of ROS production in human SH-SY5Y cells assessed as intracellular ROS level at 1 uM incubated for 24 hrs by DCF-DA staining based fluorescence analysis relative to control; type: functional
Summary of the method: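 Cultured SH-SY5Y cells exposed to compound (1, 5, 25 μM) for 24 h; intracellular ROS detected with DCF-DA, which is converted to fluorescent 2,7-DCF, read at ex 478/em 518 nm. Inhibition is expressed relative to control. Mean ± SD of triplicate or more independent experiments.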

SH-SY5Y [13] = assay: Neuroprotective activity against 6-OHDA-induced cytotoxicity in human SH-SY5Y cells assessed as cell viability at 1 uM incubated for 24 hrs followed by exposure to 6-OHDA by MTT assay relative to control; type: functional; conditions: read-out: Activity
Summary of the method: (§3)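 SH-SY5Y cells treated with compound (1, 5, 25 μM) and challenged with 6-OHDA; cultured 24 h at 37 °C under humidified 5% CO2. Viability measured by MTT as formazan absorbance at 594 nm and expressed relative to control.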

SH-SY5Y [14] = assay: Neuroprotective activity against 6-OHDA-induced cytotoxicity in human SH-SY5Y cells assessed as cell viability at 5 uM incubated for 24 hrs followed by exposure to 6-OHDA by MTT assay relative to control; type: functional; conditions: read-out: Activity; summary of the method: as §3

With `C#CCCCOc1ccc(-c2cc(=O)c3ccccc3o2)cc1CN1CCCCC1` the inhibition at 20 µM [1] was 61.2%, the inhibition [2] was 32.2% and the IC50 [3] was 12.3 µM. For the same compound, the Activity (Acetylcholinesterase [4]) was 28.9%, the Activity (Acetylcholinesterase [5]) was 60.6% and the Activity [6] was 27.8%. The Activity [7] was 50.3%, the viability at 1 µM (SH-SY5Y [8]) was 99.6% and the viability at 5 µM (SH-SY5Y [9]) was 97.4%. The viability at 25 µM (SH-SY5Y [10]) was 88.3%, the Activity (SH-SY5Y [11]) was “Not toxic” and the inhibition at 1 µM (SH-SY5Y [12]) was 65.7%. It also gave a viability at 1 µM (SH-SY5Y [13]) of 55.1% and a viability at 5 µM (SH-SY5Y [14]) of 42.9%.
